Laboratory results: ChEMBL document CHEMBL1155641, “Cytotoxic cembrenolides and steroids from the formosan soft coral Sarcophyton crassocaule” (2000)
≈ marks a conversion by molar mass, not a printed value.

What was measured:
Format in all cases: functional
Conditions in all cases: read-out: ED50 (the source's name)
A549 = experiment: Cytotoxicity against human A549 cells
Method in brief: (§1)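 Human A549 lung adenocarcinoma and HT-29 colon adenocarcinoma cell lines from the American Type Culture Collection. Cytotoxicity assay run per a previously described procedure.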

KB = experiment: Cytotoxicity against human KB cells
Method in brief: (§2)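 Human KB epidermoid carcinoma and mouse P-388 lymphocytic leukemia cells came from an academic laboratory (University of Illinois at Chicago). Cytotoxicity assay run per a previously described procedure.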

P388 = experiment: Cytotoxicity against mouse P388 cells; method in brief: as §2
HT-29 = experiment: Cytotoxicity against human HT29 cells; method in brief: as §1

Row | SMILES | EC50 (A549) [µg/mL] | EC50 (KB) [µg/mL] | EC50 (P388) [µg/mL] | EC50 (HT-29) [µg/mL]
1 | C=C1C(=O)O[C@H]2[C@H]1C[C@@H]1O[C@@]1(C)CC/C=C(\C)CC/C=C(\C)[C@@H]2OC(C)=O | 4.66 (≈ 12.4 µM) | 7.39 (≈ 19.7 µM) | 0.38 (≈ 1.01 µM) | 5.67 (≈ 15.1 µM)
2 | CC(C)[C@@H](C)CC[C@@H](C)[C@H]1CC[C@H]2[C@@H]3C[C@@H](O)[C@@]4(O)C[C@@H](O)CC[C@]4(C)[C@H]3CC[C@]12C | 6.26 (≈ 14.4 µM) | 5.38 (≈ 12.4 µM) | 0.14 (≈ 0.322 µM) | 8.35 (≈ 19.2 µM)
3 | CC(=O)OC(C)(C)[C@H](C)CC[C@@H](C)[C@H]1CC[C@H]2[C@@H]3C[C@@H](O)[C@@]4(O)C[C@@H](O)CC[C@]4(C)[C@H]3CC[C@]12C | 22.4 (≈ 45.5 µM) | 26.8 (≈ 54.5 µM) | 3.96 (≈ 8.04 µM) | 4.32 (≈ 8.77 µM)
4 | C=C1C(=O)O[C@H]2/C=C(\C)CC[C@H](OC(C)=O)[C@@]3(C)CC[C@H](OO3)/C(C)=C\C[C@@H]12 [DENTICULATOLIDE] | 6.46 (≈ 16.5 µM) | 6.29 (≈ 16.1 µM) | 0.15 (≈ 0.384 µM) | 5.78 (≈ 14.8 µM)
5 | C=C1C(=O)O[C@@H]2C/C(C)=C/CC/C(C)=C/CC[C@]3(C)O[C@H]3C[C@@H]12 [SARCOCRASSOLIDE] | 8.31 (≈ 26.3 µM) | 9.15 (≈ 28.9 µM) | 0.16 (≈ 0.506 µM) | 7.55 (≈ 23.9 µM)
